Here are results for five compounds from publication PMC5933005 (Dalton Transactions (Cambridge, England : 2003), 2018).

The format of series [1] is in vitro ADME, human. To be noted: for proportion of platinum found in blood cells: after 2 h, ~10 μM in whole human blood, 37 °C. The method in brief:
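Fresh heparinised human whole blood was spiked from a 1 mM aqueous stock to a final ~10 μM and incubated at 37 °C for 0, 0.5, 1, 2 and 24 h. It was centrifuged for 10 min at 2000 rcf in a 4 °C rotor. Plasma and cell fractions were microwave-digested in 25% nitric acid at 200 °C, and Pt was measured by ICP-MS. Values were normalised to haematocrit (47%) and fraction density, and the rate constant came from an exponential fit.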

For series [2], the system named is SW480 (colon carcinoma) cells. To be noted: 2 h exposure; cited from earlier work.
The test system of series [3] is leukemia L1210 mouse model. To be noted: cited from earlier work.
A short description of series [4]: Biotransformation / kinetic inertness in whole human blood by RP-ICP-MS. The class given is in vitro ADME. To be noted: 37 °C; for stability of parent compound in whole human blood: 24 h incubation; for platinum(II) metabolites detected in whole human blood: after 24 h incubation. The method in brief: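 Fresh human blood spiked with test compound was extracted in one of two ways: ice-cold acetonitrile with vortexing, sonication and centrifugation, or 0.1% formic acid, dry-ice freeze/sonication thaw, then 25% TCA precipitation. Supernatants were 0.45 μm filtered, diluted 1:5 in 50 mM ammonium formate (pH 6.0) and held at 4 °C. Species were separated by C18 RP-ICP-MS in triplicate, with a platinum(IV) reference QC for normalisation. Half-life came from a first-order fit.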

For series [5], the system named is murine colon cancer model CT-26. To be noted: i.p. and p.o. administration; cited from earlier work.
The conditions of series [6]: whole human blood in vitro; cited from earlier work.
The conditions of series [7]: 15 min after oral administration; cited from earlier work.
Where [8] appears, read: kinetic model, exponential kinetics, whole human blood.

Where two headings read alike, the source gives them in different places.

Turning to `CC[NH][Pt]([Cl])([Cl])([NH]CC)([O]C(=O)CCC(=O)OCC)[O]C(=O)CCC(=O)OCC` [Complex 4, (OC-6-33)-dichloridobis((4-ethoxy)-4-oxobutanoato)bis(ethylamine)platinum(IV)], the “proportion of platinum found in blood cells” value in series [1] is “around 60%”. Moreover, in series [1] (listed as Compound 4), the “proportion of platinum found in blood cells” value is listed as 60%. In series [1] (setting [8]), the “drug-related platinum inside blood cells in equilibrium” value came to 59.7 ± 0.9% and the “first-order rate constant of accumulation in blood cells” value worked out at 1.2 ± 0.1 h⁻¹. In addition, the “proportion of platinum in red blood cells” value in series [1] (time point 0, ~10 μM in whole human blood) is 30%. The “platinum accumulation in SW480 cells” value in series [2] was “high platinum accumulation”. Also, in series [3], the “efficacy in L1210 model” value is listed as “efficacy”. Further, in series [4] (10 μM, RP-ICP-MS), the “stability of parent compound in whole human blood” value (“stability of parent compound” below) was “could not be detected any more after 24 hours” and the “platinum(II) metabolites detected in whole human blood” value was “no notable amounts of hydrophilic platinum(II)-metabolites were detected”. The compound also registered a half-life in blood in series [4] (first-order kinetic model, whole human blood) of 45.4 ± 3.3 min. Also, in series [5], the “anticancer activity in CT-26 model” value is reported as “showed anticancer activity”.
For `O=C1[O][Pt]2([OH])([OH])([NH]C3CCCCC3[NH]2)[O]C1=O` [Complex 1, (OC-6-33)-dihydroxido(1R,2R-diaminocyclohexane)oxalatoplatinum(IV)], in series [4] (10 μM, RP-ICP-MS), the “stability of parent compound” value is given as “remain stable over 24 hours”.
For the compound `CC(=O)[O][Pt]1([NH2])([NH2])([O]C(C)=O)[O]C(=O)C2(CCC2)C(=O)[O]1` [Complex 3, (OC-6-33)-diacetatodiammine(1,1-cyclobutanedicarboxylato)-platinum(IV)], in series [4] (10 μM, RP-ICP-MS), the “stability of parent compound” value is on record as “remain stable over 24 hours”.
Turning to `CC(=O)[O][Pt]([NH2])([Cl])([Cl])([NH]C1CCCCC1)[O]C(C)=O` [satraplatin], the “half-life for the disappearance of the parent compound” value in series [6] was 6.3 min. For the same compound, in series [7], the “detection of parent compound in patient's plasma ultrafiltrate” value is given as “could not be detected any more” and the “number of platinum-containing species in patient's plasma ultrafiltrate” value is given as “seven”.
“(OC-6-33)-diacetato(1R,2R-diaminocyclohexane)oxalatoplatinum(IV) [Complex 2]”: in series [4] (10 μM, RP-ICP-MS), the “platinum(II) metabolites detected in whole human blood” value is listed as “a significant amount of oxaliplatin could be detected”. Moreover, the “species observed in whole human blood” value in series [4] (over 6 hours incubation, 10 μM, RP-ICP-MS) is reported as “only the intact complex was observed”.
